Data on three molecules can be found in paper PMC6260118 (Thrombosis and Haemostasis, 2017).

Each structure is given as a SMILES string. Like-named read-outs stand apart in the source and are kept apart here. A value given as a limit tells only on which side of the number the result lay.

The nature of data set [1]: Pharmacokinetics of ciraparantag and metabolite BAP in serum/plasma and urine. In kind it is in vivo, human. The conditions noted are these: for dose proportionality of pharmacokinetics: based on Cmax and t½, 5-300 mg. The method, boiled down: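 Healthy non-smoking adults aged 18–65 received single escalating doses of test compound from 5 to 300 mg. Each dose was a sterile aqueous solution given by slow IV injection into an indwelling catheter, alone and, after at least four days' washout, about 3 h after oral edoxaban 60 mg. Parent compound and its piperazine metabolite were measured in serum/plasma and in urine pooled over the first 24 h.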

Data set [2] in a line: Phase I safety and tolerability, adverse events. In kind it is in vivo, human. The method, boiled down:
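The trial was a randomised, double-blind, placebo-controlled phase I study with eight cohorts of 10 healthy subjects each, randomised 8:2 to test compound or saline. Single IV doses were given alone and then about 3 h after edoxaban 60 mg orally. Safety was assessed in everyone dosed at least once: adverse events, vital signs, pulse oximetry, ECGs, clinical laboratory tests, fecal occult blood and concomitant medications. Treatment-emergent events were those starting on or after dosing.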

Data set [3] relates to edoxaban-induced anticoagulation. Put plainly: Whole blood clotting time. Type of data set: in vivo, human. The method, boiled down:
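Native whole blood was tested in glass tubes with no activator or anticoagulant, three tubes of 0.5 ml each. Clotting time was read by tilt-tube visual inspection. Testing began in Period 2 of the 50 mg cohort and continued in all later cohorts, and the 25 mg cohort was repeated with it. IV test compound or saline was given about 3 h after edoxaban 60 mg orally, with follow-up to 24 h. Groups were compared by ANOVA with Tukey HSD, p<0.05.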

For another data set, the system named is clot fibrin. In kind it is in vivo, human.
Data set [4] relates to edoxaban-induced anticoagulation. Put plainly: Whole blood point-of-care prothrombin time. In kind it is in vivo, human. The settings on record: within cohorts and across escalating dose cohorts. The procedure, abridged: (§1)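 Whole blood was tested serially by point-of-care prothrombin time and by thromboelastography reaction time. Subjects were healthy volunteers in escalating-dose cohorts of 8 active and 2 placebo. They received single slow IV test compound or saline about 3 h after a single 60 mg oral dose of edoxaban.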

Data set [5] shares this test system. Put plainly: Thromboelastography reaction time. Type of data set: in vivo, human. The conditions noted are these: within cohorts and across escalating dose cohorts. The method, boiled down: as §1
The conditions of data set [6]: cited from earlier work.
The next data set relates to plasma proteins. The settings on record: cited from earlier work.
The test system of data set [7] is hepatic cytochrome enzymes or membrane transporters. The conditions noted are these: cited from earlier work.
The subject of data set [8] is anticoagulant-induced bleeding. The conditions noted are these: pre-clinical animal models of anticoagulant-induced bleeding; cited from earlier work.
[9] abbreviates: ciraparantag arm N=66, number (% of subjects).
The mark [10] stands for this setting: single IV dose 100 to 300 mg following edoxaban 60 mg.

With `NCCCN1CCN(CCCN)CC1` [BAP, 1,4-bis(3-aminopropyl)-piperazine], the “dose proportionality of pharmacokinetics” value in [1] is “dose-proportional pharmacokinetics”.

As for `N=C(N)NCCC[C@H](N)C(=O)NCCCN1CCN(CCCNC(=O)[C@@H](N)CCCNC(=N)N)CC1` [ciraparantag], in [2] (ciraparantag arm N=66), the “Number of subjects who died” value came out at 0 and the “Number of subjects with SAE” value was found to be 0. Moreover, the “Number of AEs” value in data set [2] (ciraparantag arm N=66, all single IV doses, Periods 1 and 2) came to 204. Besides, in data set [2] (setting [9]), the “Number of AEs per subject: 0” value was 17 (25.8 %), the “Number of AEs per subject: 1” value is recorded as 10 (15.2 %), the “Number of AEs per subject: 2–3” value is on record as 16 (24.2 %) and the “Number of AEs per subject: 4–5” value is given as 9 (13.6 %). Besides, in data set [2] (setting [9]), the “Number of AEs per subject: >5” value is 14 (21.2 %), the “Number of subjects with AE” value was 49 (74.2 %), the “Number of subjects with AE related to Ciraparantag/Placebo” value is reported as 36 (54.5 %) and the “Number of subjects with AE related to edoxaban” value was 5 (7.6 %). Also, in data set [2] (setting [9]), the “Number of subjects with AE related to study drug” value is 38 (57.6 %) and the “Number of subjects with TEAE” value is reported as 49 (74.2 %). Moreover, the “Changes in blood counts, blood chemistries (electrolytes, bilirubin, hepatic enzymes) or electrocardiograms” value in data set [2] (healthy subjects, single IV doses 5-300 mg) is reported as “no significant changes”. The “dose proportionality of pharmacokinetics” value in data set [1] is on record as “dose-proportional pharmacokinetics”. In [1] (healthy subjects), the main elimination route entry is on record as “Renal excretion of ciraparantag metabolite”. Further, the half-life (in general, the time needed for the level to fall by half in the phase considered) in data set [1] (human, serum, iv, 5 mg) was roughly 12 min. For the same molecule, the peak concentration (Cmax) (as a rule, the maximum level reached in the sampled fluid or tissue) in [1] (human, serum, iv, 300 mg) was roughly 10600 ng/mL. Moreover, the “reversal of edoxaban-induced anticoagulation (WBCT) within 10 min” value in data set [3] (50 mg ciraparantag IV after edoxaban 60 mg) is “Significant reversal”. Moreover, the “reversal of edoxaban-induced anticoagulation (WBCT)” value in data set [3] (100–300 mg ciraparantag IV (Cohorts 5 to 7) after edoxaban 60 mg) is given as “essentially full reversal”. In addition, in data set [3] (ciraparantag in the absence of edoxaban), the “effect on WBCT” value is “no effect”. Also, in data set [3] (setting [10]), the “duration of reversal of anticoagulation” value is listed as “at least 24 hours” and the “time to full reversal of anticoagulation” value is no more than 10 min. The anticoagulation above baseline result in [3] (within 30 min of injection, after therapeutic dose of edoxaban) is listed as “less than 10%”. In addition, in the data set on clot fibrin (25 mg ciraparantag after edoxaban 60 mg, partial reversal), the mean fibrin diameter is given as roughly 200 nm. Further, in the data set with clot fibrin (100 mg ciraparantag after edoxaban 60 mg, full reversal), the mean fibrin diameter is listed as roughly 250 nm. In addition, in the data set with clot fibrin (300 mg ciraparantag after edoxaban 60 mg, full reversal), the mean fibrin diameter is reported as roughly 250 nm. Further, in the data set with clot fibrin (single i.v. dose of 100 mg ciraparantag after edoxaban), the “time to restoration of fibrin strands to baseline levels” value is recorded as no more than 30 min. In addition, the “change in mean PoC-PT” value in [4] was “no change over time”. Further, in [5], the “change in mean TEG-R” value was “no change over time”. Besides, the “binding to a selected spectrum of cardiovascular and antiepileptic drugs” value in [6] is on record as “no binding”. Further, the binding to anticoagulants entry in data set [6] (non-covalent hydrogen bonding and charge-charge interactions) was “binds similarly to the new oral Xa inhibitors, edoxaban, rivaroxaban and apixaban, and to the oral thrombin inhibitor, dabigatran, but not to argatroban or warfarin”. The “binding to plasma proteins” value in the data set on plasma proteins is “no significant binding”. Further, in data set [7], the “interaction with hepatic cytochrome enzymes or membrane transporters” value is “does not interact substantially”. In [8], the blood loss entry is “reduces blood loss to baseline levels”.

Consider `CN1CCc2nc(C(=O)N[C@@H]3C[C@@H](C(=O)N(C)C)CC[C@@H]3NC(=O)C(=O)Nc3ccc(Cl)cn3)sc2C1` [edoxaban, reference compound], for which the “effect on WBCT” value in data set [3] (edoxaban 60 mg oral) is recorded as “significant elevation”. Further, the mean fibrin diameter in the data set with clot fibrin (edoxaban anticoagulation without reversal, native state ∼250 nm) is roughly 125 nm.
